Results of several laboratories.
Target: Mitogen-activated protein kinase kinase kinase 7 (MAP3K7, Homo sapiens, UniProt O43318)
Sequence (O43318 1-606, as in one of the studies): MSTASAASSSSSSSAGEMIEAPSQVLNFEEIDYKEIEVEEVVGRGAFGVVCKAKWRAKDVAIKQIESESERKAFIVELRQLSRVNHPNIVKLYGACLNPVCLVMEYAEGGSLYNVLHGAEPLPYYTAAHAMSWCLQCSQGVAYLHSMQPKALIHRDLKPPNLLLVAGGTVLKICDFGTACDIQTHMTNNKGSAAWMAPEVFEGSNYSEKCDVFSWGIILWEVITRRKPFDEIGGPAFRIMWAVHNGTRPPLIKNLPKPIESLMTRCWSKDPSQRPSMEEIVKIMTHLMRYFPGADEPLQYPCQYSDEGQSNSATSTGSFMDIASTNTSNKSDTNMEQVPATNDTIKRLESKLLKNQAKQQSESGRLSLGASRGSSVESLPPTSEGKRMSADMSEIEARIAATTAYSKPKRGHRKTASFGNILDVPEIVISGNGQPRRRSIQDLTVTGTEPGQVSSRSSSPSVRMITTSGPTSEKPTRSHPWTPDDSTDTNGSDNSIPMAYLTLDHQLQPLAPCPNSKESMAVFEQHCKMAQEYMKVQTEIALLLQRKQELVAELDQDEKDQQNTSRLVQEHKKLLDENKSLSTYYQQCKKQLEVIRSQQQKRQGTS

c1cncc(-c2cccc(Nc3nccc(NC4CCCCC4)n3)c2)c1
remaining binding (binding; competition with immobilised ligand; 10 µM): 19%

O=C(Nc1c[nH]nc1C(=O)NC1CCNCC1)c1cc(F)cc(F)c1
remaining binding (binding; competition with immobilised ligand; 1 µM): 83%

CC(=O)N1CCC(c2ccc(C(=O)NC3=NCCN3)cc2C(F)(F)F)CC1
remaining binding (cell-free assay; competition with immobilised ligand; 1 µM): 100%

CN(C)c1nccc(-c2cnc3ncccn23)n1
remaining binding (binding; 1 µM): 36%

NS(=O)(=O)c1cc(NC(=O)Cc2ccccc2)ccc1Oc1cccc(Cl)c1
remaining binding (cell-free assay; competition with immobilised ligand; 1 µM): 75%

O=C(NCCCN1CCOCC1)c1ccc(Nc2nccc(-c3cc4ccccc4s3)n2)cc1
remaining binding (binding; competition with immobilised ligand; 1 µM): 31%

O=C(NCc1ncc(C(F)(F)F)cc1Cl)c1ccc2c(c1)C1(CCS(=O)(=O)CC1)[C@H](C1CC1)N2S(=O)(=O)c1ccc(F)cc1
remaining binding (cell-free assay; competition with immobilised ligand; 1 µM): 80%

F[C@@H]1CCN(c2nccc(-c3cnn4ncccc34)n2)C1
remaining binding (binding; 1 µM): 100%

CC1=C(C#N)[C@@H](c2ccc3[nH]nc(C)c3c2)C(C#N)=C(c2ccc(Cl)cc2)N1
remaining binding (cell-free assay; competition with immobilised ligand; 1 µM): 100%

C=CC(=O)N1CCC(C(=O)NCC(=O)N2CCN(c3nc(-c4cnc(N)nc4C(F)F)nc(N4CCOCC4)n3)CC2)CC1
remaining binding (binding; competition with immobilised ligand; 1 µM): 100%

Cc1c(NC(=O)c2cc(C(N)=O)nc3cc(F)ccc23)c(C(F)(F)F)nn1Cc1ccc(C#N)cc1
remaining binding (cell-free assay; competition with immobilised ligand; 1 µM): 68%

c1cnn2ncc(-c3ccnc(N4CCC45COC5)n3)c2c1
remaining binding (binding; 1 µM): 51%

COc1cnc(Nc2cccc(S(N)(=O)=O)c2)nc1N1CCN(c2ccccc2)CC1
remaining binding (binding; competition with immobilised ligand; 1 µM): 85%

CN(C)c1nccc(-c2cnn3ncccc23)n1
remaining binding (binding; 1 µM): 97%

CCN1CCN(Cc2ccc(C(=O)Nc3ccc(C)c(Oc4ccc5c(c4)CC(=O)N5)c3)cc2C(F)(F)F)CC1
remaining binding (binding; competition with immobilised ligand; 1 µM): 7.6%

C[C@H]1CCN(c2nccc(-c3cnn4ncccc34)n2)C1
remaining binding (binding; 1 µM): 71%

O=C(c1ccc(Nc2ncc(Cl)c(-c3ccc(Cl)s3)n2)cc1)N1CCC(N2CCCC2)CC1
remaining binding (binding; competition with immobilised ligand; 1 µM): 0%

Cc1cc(NC(=O)c2cccc(S(F)(F)(F)(F)F)c2)cc(-n2ccn3nc(-c4cccnc4)cc23)c1
remaining binding (cell-free assay; competition with immobilised ligand; 1 µM): 100%

N[C@H]1CCN(c2nccc(-c3cnn4ncccc34)n2)C1
remaining binding (binding; 1 µM): 100%

O=C(c1ccc(Nc2ncc(Cl)c(-c3cc4ccccc4s3)n2)cc1)N1CCC(N2CCCC2)CC1
remaining binding (binding; competition with immobilised ligand; 1 µM): 3.6%

CC1CCCN1c1nccc(-c2cnn3ncccc23)n1 (stereo not shown)
remaining binding (binding; 1 µM): 100%

O=C(NS(=O)(=O)c1ccc(NCC2CCOCC2)c([N+](=O)[O-])c1)c1ccc(N2CCN(Cc3ccc(C(F)(F)F)cc3-c3ccc(Cl)cc3)CC2)cc1Oc1cnc2[nH]ccc2c1
remaining binding (cell-free assay; competition with immobilised ligand; 1 µM): 100%
